Laboratory results as given in PubChem BioAssay.
Activity calls are given as the source filed them.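 The calls were made as follows, unless noted: active = fluorescence slope higher than the sample average by over 3 SD (cut at about -0.22 in these data, passing the limit was not always enough); inactive = the rest.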

Legend:
[1] = inhibitors of TNFa-induced NFkB p65 translocation, primary screen, imaging, HUVEC, MLSMR starter and 10KST1 sets (AID 438;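 active = inhibition above 20% together with a positive visual image hit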;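 also: compound added about 3h40 before a 20 min TNFalpha stimulation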;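 as to inhibition: signal is the nuclear over cytoplasmic p65 intensity ratio per well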); conditions: HUVEC TNFa-induced p65 nuclear translocation; cell count: measured here: nuclei count (cytotoxicity indicator), at 2.08 µM; inhibition: at 2 µM, stronger effect = higher value, 0% TNFa-plus-vehicle, 100% no-TNFa wells
[2] = inhibitors of mutant huntingtin aggregation, primary screen, imaging, exon1htt(103Q)mCFP cells, high-content imaging (AID 483;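 active = visual image review flags a hit and inhibition of aggregation exceeds 20%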;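 also: compound exposure lasted 3 days before fixation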;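 as to nuclei count: percent of the per-plate median nuclei count of sample wells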); conditions: exon1htt(103Q)mCFP cell line, aggregate imaging, at 2 µM; inhibition of aggregation: stronger effect = higher value; nuclei count: measured here: cell count, toxicity
[3] = inhibitors of E-selectin induction by TNFa, primary screen, imaging, HUVEC, immunofluorescence, MLSMR starter and 10KST1 sets (AID 487;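 active = visually confirmed hit in the image check and inhibition above 20%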;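 as to inhibition: signal is fraction of cell area covered by stained E-selectin grains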;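 as to nuclei count: 100% = median nuclei count of all wells on the same plate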); conditions: HUVEC TNFalpha-induced E-selectin immunofluorescence imaging, at 2 µM; inhibition: stronger effect = higher value; nuclei count: measured here: cell number, toxicity
[4] = target: Voltage-gated potassium channel subunit beta-2 (Rattus norvegicus) (UniProt P62483); test: KvBeta enzyme negative modulators, primary screen, biochemical, NADPH fluorescence (AID 622); conditions: recombinant KvBeta, 4-cyanobenzaldehyde reduction, at 10 µM, stronger effect = higher value;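 also: slope of raw intensity against log time taken from 70 to 1610 s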
Sequence of Voltage-gated potassium channel subunit beta-2 (Rattus norvegicus) (P62483 whole entry, looked up): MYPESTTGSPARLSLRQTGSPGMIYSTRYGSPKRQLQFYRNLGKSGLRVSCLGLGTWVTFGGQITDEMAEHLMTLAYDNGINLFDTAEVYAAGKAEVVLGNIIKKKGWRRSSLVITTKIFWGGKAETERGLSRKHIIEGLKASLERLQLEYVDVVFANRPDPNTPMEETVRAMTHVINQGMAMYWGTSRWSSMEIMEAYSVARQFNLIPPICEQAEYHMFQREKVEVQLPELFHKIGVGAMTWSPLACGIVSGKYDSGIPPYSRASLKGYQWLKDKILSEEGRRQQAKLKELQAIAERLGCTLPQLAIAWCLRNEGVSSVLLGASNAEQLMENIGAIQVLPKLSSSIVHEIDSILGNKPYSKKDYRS

[5] = target: Voltage-gated potassium channel subunit beta-2 (Rattus norvegicus) (UniProt P62483); test: KvBeta positive modulators, primary screen, biochemical, NADPH fluorescence (AID 623;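 active = NADPH fluorescence slope more negative than the mean of all samples by about 3 SD, 99.7% confidence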;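 also: fluorescence intensity change per second fitted from 20 to 320 s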); conditions: Recombinant KvBeta, NADPH fluorescence decrease slope, 10 min; at 10 µM; stronger effect = lower value
[6] = target: Muscarinic acetylcholine receptor M4 (Homo sapiens) (UniProt P08173); test: compounds altering M4/GIRK thallium flux, either direction, primary screen, M4 allosteric agonist project, cell-based, HEK293 M4/GIRK, BTC-AM (AID 625;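 active = fluorescence slope after compound addition differing from the mean of all tested samples at 99.7% confidence, mostly higher but some lower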;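 also: thallium influx through GIRK channels coupled to M4 in HEK293 cells with BTC-AM dye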); conditions: at 10 µM, actives lie on both sides
Sequence of Muscarinic acetylcholine receptor M4 (Homo sapiens) (P08173 whole entry, looked up): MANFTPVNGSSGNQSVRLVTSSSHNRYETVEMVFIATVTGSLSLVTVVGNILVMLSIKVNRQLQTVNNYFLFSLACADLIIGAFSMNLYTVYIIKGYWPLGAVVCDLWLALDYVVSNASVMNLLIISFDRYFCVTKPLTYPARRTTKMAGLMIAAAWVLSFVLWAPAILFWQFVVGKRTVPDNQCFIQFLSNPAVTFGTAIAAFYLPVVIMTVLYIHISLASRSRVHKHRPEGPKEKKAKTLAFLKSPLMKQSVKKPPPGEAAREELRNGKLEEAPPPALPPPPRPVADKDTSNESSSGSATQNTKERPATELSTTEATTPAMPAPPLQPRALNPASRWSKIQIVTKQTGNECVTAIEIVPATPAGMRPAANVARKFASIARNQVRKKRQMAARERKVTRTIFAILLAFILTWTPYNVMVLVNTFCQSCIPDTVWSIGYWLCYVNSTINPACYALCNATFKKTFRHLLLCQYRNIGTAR
In short: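 Assay system: HEK293 cells with M4 receptor and GIRK channels / Controls: carbachol and DMSO controls / Schedule: 1 h dye loading, 2 min kinetic read / Technique: kinetic fluorescence with BTC-AM dye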

[7] = inhibitors of Sendai virus-induced IRF3 signaling, primary screen, TLR/RLR signaling modifier project, cell-based, Sendai virus stimulus, luciferase, 10K MLSCN set (AID 602276;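 active = inhibition at or above 50% at 10 µM; inactive = inhibition below 50%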;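 also: firefly luciferase from ISG56 promoter only with Renilla not read in this screen; 0% = Sendai virus plus DMSO and 100% = medium plus DMSO without virus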); conditions: HEK293 RL24 IRF3 luciferase reporter, at 10 µM, stronger effect = higher value
[8] = inhibitors of poly I:C-induced TLR3 signaling, primary screen, cell-based, poly I:C stimulus, luciferase, 10K MLSCN set (AID 602277;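 active = inhibition of the reporter signal at or above 50%; inactive = inhibition below 50%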); conditions: HEK293-TLR3 RL24 IRF3 luciferase reporter, at 10 µM, stronger effect = higher value

CCn1c(=N)n(CC(=O)C23CC4CC(CC(C4)C2)C3)c2ccccc21
cell count [1]: 721
inhibition [1]: -26.7% (inactive)
inhibition of aggregation [2]: -8.2% (inactive)
nuclei count [2]: 93.6%
inhibition [3]: -45.9% (inactive)
nuclei count [3]: 117%
fluorescence slope [4]: -0.271 (inactive)
NADPH fluorescence slope [5]: -1.5e-05 (inactive)
fluorescence slope [6]: 0.00365 (inactive)
inhibition [7]: 1.98% (inactive)
inhibition [8]: 23.3% (inactive)

CCNC(=O)N1c2ccc(OCC)cc2C(C)=CC1(C)C
cell count [1]: 599
inhibition [1]: 2.5% (inactive)
inhibition of aggregation [2]: 37.2% (inactive)
nuclei count [2]: 94.1%
inhibition [3]: -34% (inactive)
nuclei count [3]: 102%
fluorescence slope [4]: -0.588 (inactive)
NADPH fluorescence slope [5]: -3e-05 (inactive)
fluorescence slope [6]: 0.00404 (inactive)
inhibition [7]: -6.26% (inactive)
inhibition [8]: 4.09% (inactive)

CCOC(=O)C1=C(CN2CCOCC2)NC(=O)NC1c1cc(C)ccc1C (centres undefined)
cell count [1]: 492
inhibition [1]: -3% (inactive)
inhibition of aggregation [2]: -1.1% (inactive)
nuclei count [2]: 117%
inhibition [3]: -30.8% (inactive)
nuclei count [3]: 108%
fluorescence slope [4]: -0.205 (inactive)
NADPH fluorescence slope [5]: -1.6e-05 (inactive)
fluorescence slope [6]: 0.00619 (inactive)
inhibition [7]: 15.4% (inactive)
inhibition [8]: 7.78% (inactive)

O=c1c2nnn(Cc3ccccc3)c2ncn1-c1ccccc1
cell count [1]: 522
inhibition [1]: -8.6% (inactive)
inhibition of aggregation [2]: 16.2% (inactive)
nuclei count [2]: 86.9%
inhibition [3]: 9% (inactive)
nuclei count [3]: 99%
fluorescence slope [4]: -0.411 (inactive)
NADPH fluorescence slope [5]: -8.2e-05 (inactive)
fluorescence slope [6]: 0.00572 (inactive)
inhibition [7]: 14.3% (inactive)
inhibition [8]: 25.9% (inactive)

Nc1c(Sc2ccccc2)c(=O)[nH]c(=O)n1Cc1ccccc1
cell count [1]: 254
inhibition [1]: 7.4% (inactive)
inhibition of aggregation [2]: -8.5% (inactive)
nuclei count [2]: 92.6%
inhibition [3]: -3.2% (inactive)
nuclei count [3]: 78.6%
fluorescence slope [4]: -0.249 (inactive)
NADPH fluorescence slope [5]: -4.4e-06 (inactive)
fluorescence slope [6]: 0.00651 (inactive)
inhibition [7]: -0.235% (inactive)
inhibition [8]: -2.56% (inactive)

COc1ccccc1CNC(=O)CCn1c(=O)[nH]c2ccsc2c1=O
cell count [1]: 504
inhibition [1]: 1.1% (inactive)
inhibition of aggregation [2]: 6.6% (inactive)
nuclei count [2]: 111%
inhibition [3]: 9.6% (inactive)
nuclei count [3]: 110%
fluorescence slope [4]: -0.266 (inactive)
NADPH fluorescence slope [5]: -3e-05 (inactive)
fluorescence slope [6]: 0.0062 (inactive)
inhibition [7]: 16.6% (inactive)
inhibition [8]: -5.76% (inactive)

CCSc1nnc(NC(=O)CSc2ncccn2)s1
cell count [1]: 278
inhibition [1]: 0.5% (inactive)
inhibition of aggregation [2]: -3% (inactive)
nuclei count [2]: 105%
inhibition [3]: -42.2% (inactive)
nuclei count [3]: 111%
fluorescence slope [4]: -0.529 (inactive)
NADPH fluorescence slope [5]: -4.9e-05 (inactive)
fluorescence slope [6]: 0.00524 (inactive)
inhibition [7]: -9.35% (inactive)
inhibition [8]: 4% (inactive)

Cc1cc(C)c2cc(CN(CC3CCCO3)C(=O)NC3CCCCC3)c(=O)[nH]c2c1 (centres undefined)
cell count [1]: 598
inhibition [1]: -21% (inactive)
inhibition of aggregation [2]: -17.9% (inactive)
nuclei count [2]: 109%
inhibition [3]: -28.1% (inactive)
nuclei count [3]: 94%
fluorescence slope [4]: -0.567 (inactive)
NADPH fluorescence slope [5]: -5.6e-05 (inactive)
fluorescence slope [6]: 0.0057 (inactive)
inhibition [7]: 16.7% (inactive)
inhibition [8]: 17.3% (inactive)

COC(=O)c1ccccc1S(=O)(=O)N(Cc1cc2cc3c(cc2[nH]c1=O)OCO3)C1CCCCC1
cell count [1]: 532
inhibition [1]: -3.6% (inactive)
inhibition of aggregation [2]: -4.8% (inactive)
nuclei count [2]: 134%
inhibition [3]: -71.1% (inactive)
nuclei count [3]: 161%
fluorescence slope [4]: -0.487 (inactive)
NADPH fluorescence slope [5]: -9.9e-05 (inactive)
fluorescence slope [6]: 0.00583 (inactive)
inhibition [7]: -3.7% (inactive)
inhibition [8]: -14.5% (inactive)
